Results taken from ChEMBL document CHEMBL4477274, “Discovery of Novel Dot1L Inhibitors through a Structure-Based Fragmentation Approach” (ACS Med Chem Lett, 2016).

What was measured:
[1] = molecular target: T1, Histone-lysine N-methyltransferase, H3 lysine-79 specific (Homo sapiens, UniProt Q8TEK3); assay: Inhibition of DOT1L in human HeLa cells assessed as reduction in H3K79me2 level after 72 hrs by ELISA; format: cell-based
MV4-11 = assay: Antiproliferative activity against human MV4-11 cells harboring MLL-AF4 treated for 6 hrs measured after 8 days by Celltiter-Glo reagent based assay; format: functional, cell-based
[2] = molecular target: T1, Histone-lysine N-methyltransferase, H3 lysine-79 specific; assay: Inhibition of DOT1L in human MOLM13 cells assessed as suppression of HoxA9 gene after 72 hrs by luciferase reporter gene assay; format: cell-based
[3] = molecular target: T1, Histone-lysine N-methyltransferase, H3 lysine-79 specific; assay: Inhibition of DOT1L (2 to 416 residues) (unknown origin) using biotinylated nucleosomes as substrate preincubated for 30 mins followed by substrate addition in presence of [3H-Me]SAM by scintillation proximity assay
[4] = Volume of distribution in Sprague-Dawley rat at 1 mg/kg, iv administered as bolus dose measured up to 48 hrs by LC-MS/MS analysis; format: ADME, organism-based; settings: in vivo
In short: (§1)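 Male Sprague Dawley rats received a single intravenous bolus at 1 mg/kg. Total blood concentrations were followed over time. Clearance, volume of distribution, half-life and AUC0-inf were derived from the blood profile.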

[5] = AUC (0 to infinity) in Sprague-Dawley rat at 1 mg/kg, iv administered as bolus dose by LC-MS/MS analysis; format: ADME, organism-based; parameters: dose 1 mg/kg, route intravenous, time infinity; settings: in vivo; in short: as §1
[6] = Half life in Sprague-Dawley rat at 1 mg/kg, iv administered as bolus dose by LC-MS/MS analysis; format: ADME, organism-based; settings: in vivo; in short: as §1
[7] = Drug level in Sprague-Dawley rat blood at 15 mg/kg, po administered via gastric intubation up to 24 hrs by LC-MS/MS analysis; format: ADME, organism-based; settings: in vivo
In short: (§2)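 Oral dosing was given to male Sprague Dawley rats as a suspension at 15 mg/kg. Total blood concentrations were sampled over time to give Cmax, Tmax and AUC0-inf. Oral bioavailability was calculated at this dose.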

[8] = Oral bioavailability in Sprague-Dawley rat at 15 mg/kg administered via gastric intubation measured up to 48 hrs by LC-MS/MS analysis; format: ADME, organism-based; settings: in vivo; in short: as §2
[9] = Tmax in Sprague-Dawley rat at 15 mg/kg, po administered via gastric intubation by LC-MS/MS analysis; format: ADME, organism-based; settings: in vivo; in short: as §2
[10] = Permeability of compound by HDM-PAMPA assay; format: ADME
[11] = AUC (0 to infinity) in Sprague-Dawley rat at 15 mg/kg, po administered via gastric intubation by LC-MS/MS analysis; format: ADME, organism-based; parameters: dose 15 mg/kg, route oral, time infinity; settings: in vivo; in short: as §2
[12] = Clearance in Sprague-Dawley rat at 1 mg/kg, iv administered as bolus dose measured up to 48 hrs by LC-MS/MS analysis; format: ADME, organism-based; settings: in vivo; in short: as §1
[13] = Cmax in Sprague-Dawley rat at 15 mg/kg, po administered via gastric intubation measured up to 48 hrs by LC-MS/MS analysis; format: ADME, organism-based; parameters: dose 15 mg/kg, route oral; settings: in vivo; in short: as §2

T1 sequence (Q8TEK3 whole entry): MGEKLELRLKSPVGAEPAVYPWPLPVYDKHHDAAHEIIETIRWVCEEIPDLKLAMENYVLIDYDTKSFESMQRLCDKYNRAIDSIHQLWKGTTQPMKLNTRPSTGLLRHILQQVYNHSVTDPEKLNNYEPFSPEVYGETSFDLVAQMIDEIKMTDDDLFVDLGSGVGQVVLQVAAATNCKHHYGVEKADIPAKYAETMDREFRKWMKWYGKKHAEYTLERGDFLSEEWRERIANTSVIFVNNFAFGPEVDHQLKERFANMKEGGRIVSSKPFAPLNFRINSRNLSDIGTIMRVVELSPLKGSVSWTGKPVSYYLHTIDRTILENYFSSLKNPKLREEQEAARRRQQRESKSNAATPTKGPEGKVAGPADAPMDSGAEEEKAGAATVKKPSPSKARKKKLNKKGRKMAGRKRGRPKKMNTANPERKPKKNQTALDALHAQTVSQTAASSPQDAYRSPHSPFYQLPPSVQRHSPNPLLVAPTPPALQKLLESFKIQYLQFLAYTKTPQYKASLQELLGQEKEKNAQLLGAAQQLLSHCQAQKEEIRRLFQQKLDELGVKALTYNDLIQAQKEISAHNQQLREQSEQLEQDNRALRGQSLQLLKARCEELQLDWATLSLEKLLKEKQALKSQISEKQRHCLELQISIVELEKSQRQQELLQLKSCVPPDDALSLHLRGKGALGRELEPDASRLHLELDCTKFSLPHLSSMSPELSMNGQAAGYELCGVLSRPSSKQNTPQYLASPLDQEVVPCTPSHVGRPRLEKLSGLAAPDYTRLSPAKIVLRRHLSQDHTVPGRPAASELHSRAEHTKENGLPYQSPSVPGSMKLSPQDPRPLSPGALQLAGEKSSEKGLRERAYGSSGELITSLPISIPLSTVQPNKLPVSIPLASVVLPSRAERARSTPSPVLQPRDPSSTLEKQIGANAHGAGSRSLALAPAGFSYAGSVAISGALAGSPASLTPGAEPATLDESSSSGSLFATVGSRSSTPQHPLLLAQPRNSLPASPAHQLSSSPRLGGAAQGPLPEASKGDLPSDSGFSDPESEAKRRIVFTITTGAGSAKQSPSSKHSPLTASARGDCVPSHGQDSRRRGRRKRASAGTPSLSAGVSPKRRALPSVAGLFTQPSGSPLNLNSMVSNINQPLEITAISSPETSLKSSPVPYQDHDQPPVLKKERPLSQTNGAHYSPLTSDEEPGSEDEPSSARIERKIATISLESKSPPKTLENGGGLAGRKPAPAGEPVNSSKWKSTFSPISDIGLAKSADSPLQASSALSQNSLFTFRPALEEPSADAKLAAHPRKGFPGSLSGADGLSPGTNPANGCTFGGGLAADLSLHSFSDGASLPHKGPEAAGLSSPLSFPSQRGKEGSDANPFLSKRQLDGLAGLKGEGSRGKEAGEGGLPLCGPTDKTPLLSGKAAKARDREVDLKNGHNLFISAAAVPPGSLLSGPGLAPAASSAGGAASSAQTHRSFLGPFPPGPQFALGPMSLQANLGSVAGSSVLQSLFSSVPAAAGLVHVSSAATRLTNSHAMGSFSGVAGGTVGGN

Work on `CNc1ccnc(Nc2ccc3cc(C)n(-c4ccccc4Oc4cnc5c(c4)ncn5C)c3c2)n1` yielded an IC50 [1] of 16 nM, an IC50 (MV4-11) of 128 nM and an IC50 [2] of 340 nM. The IC50 [3] was 0.4 nM and the Ki [3] was 0.08 nM.
`CNc1ccnc(Nc2ccc3sc(Cl)c(-c4cc(-c5c(C)ncn(C)c5=O)cnc4Cl)c3c2)n1` gave a Vd [4] of 10 L/kg, an AUC(0-inf) [5] of 0.396 µM·h and an IC50 [1] of 23 nM. The half-life [6] was 1.7 h, the IC50 (MV4-11) was 85 nM and the Drug uptake [7] was “Active”. For the same molecule, the bioavailability [8] was 40%, the Tmax [9] was 3.5 h and the permeability [10] was “Permeable”. The AUC(0-inf) [11] was 2.37 µM·h, the IC50 [2] was 384 nM and the clearance [12] was 84 mL/min/kg. For the same molecule, the Cmax [13] was 225 nM, the IC50 [3] was 1.4 nM and the Ki [3] was 0.36 nM.
Work on `CCNC(=O)Nc1ccc2ccn(-c3ccccc3Cl)c2c1` yielded an IC50 [3] of 40000 nM.
In the case of `CNc1ccnc(Nc2ccc3cc(C)n(-c4cccnc4Cl)c3c2)n1`, the IC50 [3] is reported as 280 nM.
With `O=C(Cn1nnnc1COc1ccccc1Cl)NNC(=O)Nc1ccc(Cl)cc1` the IC50 [3] was 4400 nM.
With `Cc1cc2ccc(NC3=NC(=O)CN3)cc2n1-c1cccnc1Cl` the IC50 [3] was 4100 nM.
`Cc1cc2ccc(Nc3cccnn3)cc2n1-c1cccnc1Cl` gave an IC50 [3] of 28000 nM.
`Cc1cc2ccc(Nc3nc(=O)cc[nH]3)cc2n1-c1cccnc1Cl` showed an IC50 [3] of 1100 nM.
With `CNc1ccnc(Nc2ccc3cc(C)n(-c4ccccc4Oc4ccccc4)c3c2)n1` the IC50 [3] was 150 nM.
With `O=C(Cn1nnc(COc2ccccc2Cl)n1)NNC(=O)Nc1ccc(Cl)cc1` the IC50 [3] was 14000 nM.
With `Cc1cc2ccc(Nc3nccc(N)n3)cc2n1-c1cccnc1Cl` the IC50 [3] was 4300 nM.
With `O=C(Cn1nnnc1-c1ccccc1Cl)NNC(=O)Nc1ccc2ccn(-c3ccccc3Cl)c2c1` the permeability [10] was “Impermeable” and the IC50 [3] was 20 nM.
`CNc1ccnc(Nc2ccc3cc(C)n(-c4cc(-c5c(C)ccn(C)c5=O)cnc4Cl)c3c2)n1` showed an IC50 [3] of 10 nM.
